Results from ChEMBL document CHEMBL1687899, “Structure-activity relationships in nucleotide oligomerization domain 1 (Nod1) agonistic γ-glutamyldiaminopimelic acid derivatives” (J Med Chem, 2011).

How the values were obtained:
Format in all cases: functional, cell-based
[1] = target: T1, Nucleotide-binding oligomerization domain-containing protein 1 (Homo sapiens, UniProt Q9Y239); test: Agonist activity at human NOD-1 expressed in human HEK293 cells assessed as NF-kappaB induction by spectrophotometric analysis
T1 sequence (Q9Y239 whole entry): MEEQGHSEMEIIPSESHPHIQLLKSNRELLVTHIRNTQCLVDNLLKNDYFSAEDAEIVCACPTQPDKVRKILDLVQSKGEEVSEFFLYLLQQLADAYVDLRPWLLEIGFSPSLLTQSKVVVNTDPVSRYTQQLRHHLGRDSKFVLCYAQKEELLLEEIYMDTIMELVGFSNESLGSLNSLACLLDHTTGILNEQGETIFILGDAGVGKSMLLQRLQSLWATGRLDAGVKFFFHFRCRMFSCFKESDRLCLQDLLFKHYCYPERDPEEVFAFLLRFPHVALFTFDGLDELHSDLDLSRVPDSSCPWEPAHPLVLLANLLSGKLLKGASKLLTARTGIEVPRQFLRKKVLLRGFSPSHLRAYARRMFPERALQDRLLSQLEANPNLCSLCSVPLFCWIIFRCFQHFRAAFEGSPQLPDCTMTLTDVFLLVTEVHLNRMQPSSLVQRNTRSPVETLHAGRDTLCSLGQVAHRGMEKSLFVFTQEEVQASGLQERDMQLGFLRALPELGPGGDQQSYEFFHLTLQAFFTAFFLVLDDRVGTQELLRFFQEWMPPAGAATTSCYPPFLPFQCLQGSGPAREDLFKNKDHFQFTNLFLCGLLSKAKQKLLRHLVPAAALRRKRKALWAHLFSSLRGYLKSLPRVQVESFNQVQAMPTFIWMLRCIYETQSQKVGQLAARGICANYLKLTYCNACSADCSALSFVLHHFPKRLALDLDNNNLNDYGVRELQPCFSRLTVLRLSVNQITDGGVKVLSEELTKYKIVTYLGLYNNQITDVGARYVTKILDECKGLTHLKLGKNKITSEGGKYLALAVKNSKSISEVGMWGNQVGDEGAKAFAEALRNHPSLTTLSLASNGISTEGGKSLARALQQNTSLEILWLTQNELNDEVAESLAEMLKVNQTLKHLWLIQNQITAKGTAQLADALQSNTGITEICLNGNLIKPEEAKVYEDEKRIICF
Summary of the method: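 HEK-Blue cells (HEK293 stably transfected with human Nod1 and an NF-κB/AP-1-inducible secreted alkaline phosphatase reporter) were kept in selection medium with zeocin and normocin. Cells at ~10^5 cells/mL were grown to confluency and then given graded compound concentrations. Supernatant sAP was read spectrophotometrically at 620 nm with an alkaline phosphatase-specific chromogen.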

[2] = Upregulation of p38 MAPK expression in human […] by flow cytometry
Summary of the method: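 Fresh heparinized human whole blood was incubated with graded compound concentrations diluted in saline for 15 min at 37°C. Erythrocytes were lysed and leukocytes fixed in one step, then permeabilized in ice-cold methanol for 30 min. Cells were stained 60 min with PE anti-phospho-p38MAPK (pT180/pY182) or a PE IgG1 κ isotype control. Flow cytometry acquired 20,000 gated events.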

[3] = Upregulation of CD11b expression in human […] by flow cytometry
Summary of the method: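 Fresh anticoagulated human whole blood was incubated with graded compound dilutions for 1 h at 37°C, with saline negative controls. Samples were chilled 15 min, then stained with anti-CD11b/Mac-1 on ice for 30 min so only surface CD11b was labelled. Erythrocytes were lysed and leukocytes fixed, then washed. Flow cytometry in single-color PE mode acquired 20,000 gated events.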

Structure (SMILES)	EC50 [1]	Activity [2]	Activity [3]
CCCCCCCCCCCC(=O)N[C@H](CCC(=O)NC1CCCCNC1=O)C(=O)O (stereo not given in full)	1.73 nM		
CCCCCCCCCCCC(=O)N[C@H](CCC(=O)NCCCCCN)C(=O)O	> 100 nM		
CCCCCCCCCCCC(=O)NC(CCCC(NC(=O)CC[C@@H](N)C(=O)O)C(=O)O)C(=O)O (stereo not given in full)	0.55 nM		
CCCCCCCCCCCC(=O)N[C@H](CCC(=O)N[C@@H](CCCCN)C(=O)O)C(=O)O	0.57 nM		
CCCCCCCCCCCNC(=O)[C@H](N)CCC(=O)NC(CCCC(N)C(=O)O)C(=O)O (stereo not given in full)	0.826 nM		
CCCCCCCCCCCC(=O)N[C@H](CCC(=O)N[C@H](CCCCN)C(=O)O)C(=O)O	> 100 nM		

Now those with a lower EC50 [1], led by results:

EC50 [1]	Structure (SMILES)	Activity [2]	Activity [3]
0.023 nM	CCCCCCCCCCCCN[C@H](CCC(=O)NC(CCCC(N)C(=O)O)C(=O)O)C(=O)O (stereo not given in full)		
0.39 nM	CCCCCCCCCCCOC(=O)CCCC(=O)NC(CCCC(N)C(=O)O)C(=O)O (stereo not given)		
0.069 nM	CCCCCCCCCCCC(=O)N[C@H](CCC(=O)NC(CCCC(N)C(=O)O)C(=O)O)C(=O)OCC (stereo not given in full)		
0.2 nM	CCCCCCCCN(CCCCCCCC)[C@H](CCC(=O)NC(CCCC(N)C(=O)O)C(=O)O)C(=O)O (stereo not given in full)		
0.027 nM	CCCCCCCCCCCC(=O)N[C@H](CCC(=O)NC(CCCC(N)C(=O)O)C(=O)O)C(=O)O (stereo not given in full)	Dose-dependent effect	Dose-dependent effect
0.504 nM	CCCCCCCCCCCC(=O)NCCCC(=O)NC(CCCC(N)C(=O)O)C(=O)O (stereo not given)		
0.181 nM	CCCCCCCCCCCSC(=O)[C@H](N)CCC(=O)NC(CCCC(N)C(=O)OCC)C(=O)OCC (stereo not given in full)		
